Reference: ChEMBL document CHEMBL1123479, “Substituted 1,3,4-thiadiazoles with anticonvulsant activity. 2. Aminoalkyl derivatives” (J Med Chem, 1986)

Tests used:
[1] = species: Mus musculus; experiment: Compound was evaluated for anticonvulsant activity in mice against metrazole seizures; type: functional
In short: (§1)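 Mouse screen with oral dosing; the ED50 is given in mg/kg, po. Signs of sedation, ataxia, loss of righting reflex and death were noted after oral dosing before anticonvulsant testing.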

[2] = species: Mus musculus; experiment: Compound was evaluated for anticonvulsant activity in mice against electroshock seizures; type: functional; in short: as §1
[3] = species: Mus musculus; experiment: Compound was evaluated for inhibition of hind limb tonus (anticonvulsant activity) in mouse; type: functional, Hindlimb
In short: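 Maximal electroshock in mice, ip dosing. The ED50 (mg/kg) is for blocking hind limb tonic extension at each compound's time of peak effect, which was determined in min. 95% confidence limits are reported.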

[4] = tested on: Mus musculus; experiment: Compound was evaluated for inhibition of hind limb tonus (anticonvulsant activity) in mouse maximal metrazole seizures (MMS) after peroral administration; type: functional; conditions: Hindlimb, po
[5] = Compound was tested for rotarod test in mice and TD50 value at which 50% of trained animals fall off rotarod was reported; type: organism-based; conditions: mouse, in vivo
In short: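 Mice trained on the rotorod, then dosed po (tested at 1 h) or ip (tested at time of peak anticonvulsant effect). Neurotoxicity scored as falling off the rod.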

[6] = species: Mus musculus; experiment: Compound was evaluated for inhibition of hind limb tonus (anticonvulsant activity ) in mouse; type: functional, Hindlimb
In short: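 Maximal electroshock in mice, scoring abolition of hind-limb tonic extension. Compound given ip and tested at its time of peak effect. ED50 in mg/kg reported with 95% confidence limits.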

Row | Structure (SMILES) | ED50 [1] [mg/kg] | ED50 [2] [mg/kg] | also measured
1 | NCCc1nnc(-c2ccccc2-c2ccccc2)s1 | 68 | 50 | 
2 | CC(C)NCc1nnc(-c2ccccc2-c2ccccc2)s1 | 35 | 23 | 
3 | CNCc1nnc(-c2ccccc2)s1 | > 200 | > 200 | 
4 | NCCCc1nnc(-c2ccccc2-c2ccccc2)s1 | > 200 | > 200 | 
5 | CC(N)c1nnc(-c2ccccc2-c2ccccc2)s1 (centres undefined) | 32 | 21 | 
6 | NCc1nnc(-c2ccccc2-c2ccccc2)s1 |  |  | Peak effect time [3]: 10 min; ED50 [4]: 20 mg/kg
7 | CCCCCCOc1ccccc1-c1nnc(CNC)s1 |  | 44 | 
8 | Cc1ccccc1NCc1nnc(-c2ccccc2-c2ccccc2)s1 | > 200 | > 200 | 
9 | NCc1nnc(Cc2ccccc2)s1 | 200 | 110 | 
10 | CN(C)Cc1nnc(-c2ccccc2-c2ccccc2)s1 | 35 | 32 | 
11 | c1ccc(CNCc2nnc(-c3ccccc3-c3ccccc3)s2)cc1 | 29 | 37 | 
12 | CNCc1nnc(-c2ccccc2-c2ccccc2)s1 | 20 | 25 | 
13 | NCc1nnc(Cc2ccccc2-c2ccccc2)s1 |  | 30 | 
14 | CCCCCCOc1ccccc1-c1nnc(CN)s1 |  | 34 | 
15 | NC(=O)N1c2ccccc2C=Cc2ccccc21 [CARBAMAZEPINE] |  |  | Peak effect time [3]: 20 min
16 | CCC1(c2ccccc2)C(=O)NC(=O)NC1=O [PHENOBARBITAL] |  |  | TD50 [5]: 86 mg/kg; Peak effect time [6]: 30 min
17 | O=C1NC(=O)C(c2ccccc2)(c2ccccc2)N1 [PHENYTOIN] |  |  | Peak effect time [6]: 60 min
